KCNK9 block: KCNK9 potassium channel inhibitors, primary screen, HEK293 cells, thallium flux; B-score at 10 µM; FluxOR thallium flux fluorescence; hits give low values; 310,000 compounds, 1.2% hits; Potassium channel subfamily K member 9 (Homo sapiens), Q9NPC2;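 active means ratio B-score over 3 SD below the library mean, with starting fluorescence within 5 SD of its mean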;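 further: negative B-score means less thallium flux so channel inhibition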
Target sequence (Q9NPC2 whole entry, looked up): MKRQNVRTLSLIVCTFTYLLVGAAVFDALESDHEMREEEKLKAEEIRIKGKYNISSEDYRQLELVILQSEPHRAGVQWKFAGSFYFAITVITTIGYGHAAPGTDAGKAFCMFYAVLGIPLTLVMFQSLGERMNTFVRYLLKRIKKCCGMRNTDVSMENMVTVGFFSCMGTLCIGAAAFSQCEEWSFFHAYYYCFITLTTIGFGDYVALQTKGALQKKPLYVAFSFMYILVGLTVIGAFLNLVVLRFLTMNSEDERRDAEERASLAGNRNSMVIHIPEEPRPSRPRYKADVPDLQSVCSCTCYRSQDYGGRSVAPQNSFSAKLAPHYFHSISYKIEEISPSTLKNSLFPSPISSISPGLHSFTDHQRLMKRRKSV
KCNQ1 block: inhibitors of human KCNQ1 channel, primary screen, cell-based, thallium flux, high-throughput. Potassium voltage-gated channel subfamily KQT member 1 (Homo sapiens), P51787. 310,000 compounds, 1.3% hits. B-score at 10 µM. CHO-K1 KCNQ1, FluxOR thallium flux fluorescence; hits give high values;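 active means compounds whose thallium flux B-score, printed positive for inhibition, exceeds three library SD while starting fluorescence stays within three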;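 further: channel opened by potassium depolarization with thallium stimulus after 20 min compound exposure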
KCNQ1 act: potentiators or activators of KCNQ1 channel, primary screen, cell-based, thallium flux, high-throughput; Potassium voltage-gated channel subfamily KQT member 1 (Homo sapiens), P51787; CHO-K1 KCNQ1, thallium flux FluxOR fluorescence; hits give high values; B-score at 10 µM; 310,000 compounds, 0.35% hits; AID 2648, 2010;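 active means fluorescence ratio B-score, a plate-corrected score, at least three library SD, with initial intensity B-score within 5 SD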
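System: Stable KCNQ1 CHO-K1 line | Incubation: 90 min dye loading and 20 min compound exposure, both at room temperature | Measure: Ratio B score | Medium: Assay buffer for compound exposure, DMSO matched across wells | Compound dosing: Single-concentration screen | Probe or stimulus: K+/Tl+ depolarizing stimulus | Measured by: Kinetic FluxOR fluorescence, 10 s baseline plus 110 s post-stimulus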
hERG protect: hERG rescue from dofetilide block, primary screen, cell-based, CHO-hERG, FluxOR thallium flux, dofetilide IC70 | AID 1511, 2009 | activation (rescue from dofetilide block), less the hit threshold, % at 10 µM | dofetilide IC70 present | 310,000 compounds, 0.51% hits;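 active means activation above the mean of controls blocked by dofetilide plus 5 SD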;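 further: thallium influx through hERG after potassium depolarization seen as dye fluorescence rise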
Kir21 inh: inhibitors of mouse Kir2.1 inward-rectifier potassium channel | Inward rectifier potassium channel 2 (Mus musculus), P35561 | B-score at 10 µM | HEK293-Kir2.1, FluxOR thallium flux fluorescence; hits give low values | AID 1672, 2009 | 310,000 compounds, 0.85% hits;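 active means fluorescence ratio B-score at or below minus 3 SD of library scores, with starting-brightness B-score within 2 SD, cut at about -4.2 in these data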;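 further: channel flux triggered by added potassium and thallium sulfate stimulus; B-score of peak minus minimum fluorescence over baseline after thallium stimulus; more negative B-score means stronger Kir2.1 block with less thallium influx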
KCNK3 inh: human KCNK3 channel inhibitors, primary screen, CHO cells, FluxOR thallium flux, B-score. FluxOR fluorescence; hits give low values. B-score at 10 µM. 340,000 compounds, 0.84% hits;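 active means B-score under library mean minus 4 SD, starting fluorescence ratio at most library mean plus 5 SD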;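 further: more negative B-score means stronger inhibition of thallium flux through KCNK3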
KCNK9 inh conf: KCNK9 potassium channel inhibitors, confirmation, HEK293 cells, thallium flux, duplicate | shares compounds with KCNK9 block | FluxOR thallium flux fluorescence | inhibition, % at 10 µM | 4,900 compounds, 43% hits;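 active means thallium signal inhibited by more than 5 SD of the compound-free buffer control wells, on both duplicate plates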;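 further: 0% = assay buffer control wells without compound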
Kir2-1 spec: mouse Kir2.1 channel inhibition, confirmation, selectivity assay for KCNK9 modulator project, cell-based, HEK293, thallium flux | shares compounds with KCNK9 block | Kir2.1 cells, FluxOR thallium flux fluorescence | inhibition, % at 10 µM | 4,900 compounds, 4% hits;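 active means thallium signal drop more than 5 SD beyond the mean of the no-compound control wells, seen in both duplicate plates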;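 further: signal is fluorescence rise after thallium addition divided by baseline fluorescence; plate controls were assay buffer only for no effect and full block by chlorpromazine control for full effect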
KCNK9 uninduced: thallium flux in non-induced HEK293 cells, confirmation, counter-screen for KCNK9 inhibitor project, cell-based, second counter screen, non-induced KCNK9-HEK293; shares compounds with KCNK9 block; FluxOR thallium flux; inhibition, % at 10 µM; 4,900 compounds, 40% hits; AID 492997, 2010;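 active means thallium signal drop beyond 5 SD of the untreated control mean, on both duplicate plates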;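 further: plate controls were buffer only IC0 wells for no effect and SID17386958 at its maximal inhibitory level for full effect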
* = called active by the depositor; i = inactive; . = not tested or not shown. The list is not random: actives were taken first. Their share in the collection is about 3.8%.

SMILES | KCNK9 block | KCNQ1 block | KCNQ1 act | hERG protect | Kir21 inh | KCNK3 inh | KCNK9 inh conf | Kir2-1 spec | KCNK9 uninduced
COc1ccc(-c2[nH]ncc2[C@@H]2C[C@H]3CN(Cc4ccccc4C)C(=O)[C@]34CCCN24)cc1 | i | i | i | -9 | 0.2 | i | i | i | i
CCN(CC)C(=O)c1ccc(COc2ccccc2Cl)cc1 | -8.7* | i | i | -10 | 0.03 | i | 36%* | i | 24%*
COC(=O)c1cc(CN2CCN(c3ccccc3C)CC2)ccc1O | i | i | i | -15 | -1.2 | i | i | i | i
CCOC(=O)C1=C(C)NC(=S)NC1c1ccc(-c2cccc(Cl)c2C)o1 (centres undefined) | -8.6* | i | i | -7 | 0.61 | i | i | i | i
C=CCc1cc(C=Nc2ccc(N3CCOCC3)cc2)cc(OCC)c1O | . | . | . | . | . | i | . | . | .
CC(OC(=O)c1nn(C)c(=O)c2ccccc12)C(=O)NCc1ccc2c(c1)OCO2 (centres undefined) | i | i | i | -17 | 0.01 | i | . | . | .
CSc1ccccc1NC(=O)N1CCCC(C(=O)c2ccc3c(c2)OCO3)C1 (centres undefined) | i | i | i | -11 | -0.74 | i | i | i | i
Cc1ccc(C(=O)NCC(=O)OCc2cccc(Br)c2)cc1 | i | i | i | -19 | -0.99 | i | . | . | .
O=S(=O)(Nc1nc(SCc2ccc(Cl)cc2)n[nH]1)c1ccc(F)cc1 | -11* | i | i | -6 | -10* | i | 28%* | 38%* | 42%*
CCOc1ccc(OCCC(=O)OC(C)C(=O)Nc2ccc(Cl)cn2)cc1 (centres undefined) | . | . | . | . | . | i | . | . | .
CCCNC(=O)c1onc(CSc2ccc(F)c(F)c2)c1C(=O)NCCC | i | i | i | -7 | 0.39 | . | . | . | .
CC(C)(C)n1nnnc1C(c1cccc(C#N)c1)N1CCC(Cc2ccccc2)CC1 (centres undefined) | -18* | i | i | -8 | -0.56 | -11* | 60%* | i | 34%*
CN(C(=O)CSc1nc2c(c(=O)[nH]1)CCC2)c1ccccc1 | i | i | i | 2 | -0.12 | i | . | . | .
CN(CC(=O)Nc1ccccc1Br)CC(=O)Nc1ccccc1-c1ccccc1 | . | . | . | . | . | i | . | . | .
COc1ccc(NC(=O)c2ccc(-c3ccc([N+](=O)[O-])cc3)o2)cc1OC | -16* | i | i | -8 | -0.13 | i | 56%* | i | 26%*
COc1cc(OC)c2ccc(=O)oc2c1C(CCN1CCN(c2ccccc2)CC1)c1ccc(N(C)C)cc1 (centres undefined) | i | i | i | -14 | 1.2 | i | i | i | i
CCCn1c(N)c(N(CCOC)C(=O)COC(=O)CSc2cc(C)c3ccccc3n2)c(=O)[nH]c1=O | i | i | i | -5 | 0.63 | i | . | . | .
CCC(Sc1ccccn1)C(=O)Nc1cccc([N+](=O)[O-])c1 (centres undefined) | -8.6* | i | i | -13 | -1.5 | i | 30%* | i | 26%*
CCOC(=O)c1cc(CC)sc1NC(=O)c1ccc([N+](=O)[O-])c(N2CCOCC2)c1 | i | i | i | -11 | 0.98 | i | . | . | .
Cc1cc(C(=O)OCC(=O)NC(C)c2ccc(F)cc2)c(C)o1 (centres undefined) | . | . | . | . | . | i | . | . | .
O=c1cc(CN2CCN(Cc3ccccc3)CC2)c2cc3c(cc2o1)CCC3 | i | i | i | -9 | -0.02 | i | i | i | i
COCCNC(=O)Cn1cnc2sc(C)c(S(=O)(=O)N3CCC(C)CC3)c2c1=O | i | i | i | -9 | 0.58 | i | . | . | .
COc1ccc(C2(O)CCN(CCCCOc3ccccc3)CC2)cc1 | i | i | i | -13 | -0.59 | i | . | . | .
CC(C)N(Cc1ccccc1)C(=O)CN1C(=O)COc2ccc(S(=O)(=O)NC3CCCC3)cc21 | i | i | i | -8 | 0.72 | i | . | . | .
Fc1cccc(-c2cc3nc4c(c(N5CCC6(CC5)OCCO6)n3n2)CCCC4)c1 | -8.4* | i | i | -1 | 0.57 | i | i | i | i
SMILES | KCNK9 block | KCNQ1 block | KCNQ1 act | hERG protect | Kir21 inh | KCNK3 inh | KCNK9 inh conf | Kir2-1 spec | KCNK9 uninduced
CN(CC(=O)NC(=O)NCc1ccccc1)CC(=O)Nc1ccc(Cl)c(C(F)(F)F)c1 | i | i | i | -15 | 0.66 | i | . | . | .
CCC(c1nnnn1Cc1ccco1)N(CCc1ccccc1)Cc1cc2cc(C)ccc2[nH]c1=O (centres undefined) | i | i | i | -7 | -3.1 | i | . | . | .
Cc1c(C(=O)O)cccc1-c1ccc(/C=N/Nc2ccc(Br)cc2)o1 | i | i | i | -12 | 0.39 | i | i | i | i
Cc1c(NC(=S)NC(NC(=O)C(C)(C)C)C(Cl)(Cl)Cl)c(=O)n(-c2ccccc2)n1C (centres undefined) | i | i | i | 0 | 1.2 | i | . | . | .
CC(=O)N1CCOc2ccc(S(=O)(=O)N3CC(C)CC(C)C3)cc21 (centres undefined) | i | i | i | -8 | -2.7 | i | . | . | .
c1ccc(C2CCCN(Cc3nc(CC4CC4)no3)CC2)cc1 (centres undefined) | i | i | i | -12 | 1.9 | i | i | i | i
Cc1cc(NC(=O)c2ccc(Cn3nc(C)c(Br)c3C)o2)no1 | i | i | i | 0 | 0.14 | i | . | . | .
O=C(c1cc2sccc2n1Cc1ccc(F)cc1)N1CCCc2ccccc21 | -10* | i | i | -8 | 0.71 | i | 51%* | i | 37%*
CN(Cc1ccccc1F)c1nc(-c2cccnc2)nc2ccccc12 | -8.2* | i | i | -16 | -2.4 | i | 31%* | i | 28%*
COc1ccc(NC(=O)C(c2ccc(OC)cc2)N(C)C(=O)CC2NC(=O)NC2=O)cc1 (centres undefined) | i | i | i | -8 | -0.06 | i | . | . | .
CCOc1ccccc1OCCCOc1ccc(C)cc1Cl | i | i | i | -11 | -1.6 | i | i | i | 32%*

High-throughput results from PubChem.
